Only some compounds are listed: those with a hit (about 1.8% of all), similar ones and a draw of the others.
MDM2 E3 inh: MDM2-luciferase reporter signal enhancers, primary screen, MDM2 E3 ligase inhibitor project, cell-based, luminescence, 1536-well. E3 ubiquitin-protein ligase Mdm2 (Homo sapiens), Q00987. cell-based MDM2 ubiquitination luciferase reporter, 2 h; 0 = plate control, 100 = twice control, blank-subtracted. signal enhancement, % at 5 µM. 210,000 tested, 0.11% active;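 active = signal enhancement of 30% or more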;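 also: luminescence tracks abundance of the self-degrading MDM2-luciferase fusion protein; higher signal means inhibition of MDM2 E3 ligase activity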
Target sequence (Q00987 whole entry, looked up, the tested form may be a part): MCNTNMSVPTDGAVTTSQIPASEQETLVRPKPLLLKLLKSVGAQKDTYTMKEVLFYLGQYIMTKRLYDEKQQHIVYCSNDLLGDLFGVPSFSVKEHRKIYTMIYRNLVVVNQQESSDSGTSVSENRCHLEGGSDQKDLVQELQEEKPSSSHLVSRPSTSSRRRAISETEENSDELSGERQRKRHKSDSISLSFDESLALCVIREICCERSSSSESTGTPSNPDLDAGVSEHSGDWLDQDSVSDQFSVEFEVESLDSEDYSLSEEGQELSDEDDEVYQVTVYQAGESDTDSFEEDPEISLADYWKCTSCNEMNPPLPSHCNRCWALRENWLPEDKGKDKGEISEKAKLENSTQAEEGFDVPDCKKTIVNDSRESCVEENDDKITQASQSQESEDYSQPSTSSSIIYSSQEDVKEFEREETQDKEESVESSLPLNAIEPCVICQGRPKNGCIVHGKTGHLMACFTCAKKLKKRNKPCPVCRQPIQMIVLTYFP
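Timing – 2 h compound exposure at 37 °C · Assay system – mammalian cells stably expressing self-ubiquitinating, self-degrading MDM2 E3–luciferase fusion · Amount – 2000 cells seeded into each well · Measure – % luminescence enhancement versus blank-corrected plate control mean · Measured by – SteadyLite luminescence, 15 min reagent step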
Autophagy HCS: autophagy modulators in MEF cells, primary screen, imaging, high-content, MEF GFP-LC3; MEF GFP-LC3 puncta imaging; test concentration mostly 10 µM; calls only at 10 µM (by protocol); 190,000 tested, 0.98% active;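 active = percentage of spot-positive cells more than 3 SD above its plate mean, without a fluorescence outlier flag or 80% toxicity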;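 also: spot-positive cell cutoff set from DMSO-treated cells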
zVAD death inh: inhibitors of zVAD-triggered necroptosis, primary screen, L929 cells; L929 zVAD necroptosis rescue, ATP luminescence, 24 h; with zVAD 60 µM; viability rescue, % at 10 µM; 220,000 tested, 0.38% active; AID 1377, 2008;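 active = activation, scaled between plate controls, above about 75%, limit read from the data; inactive = activation under that limit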;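 also: 0% = zVAD with DMSO and 100% = DMSO alone without zVAD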
TNF necrop inh: inhibitors of TNF-alpha triggered necroptosis, primary screen, cell-based, Jurkat FADD-/-, single concentration. Jurkat FADD-/- TNF necroptosis rescue, ATP luminescence, 24 h; 0 = TNF only, 100 = no-TNF cells. activation (protection from cell death), % at 10 µM. 220,000 tested, 0.068% active;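 active = activation, meaning protection from cell death, of at least 50% relative to plate controls; inactive = activation below 50%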;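 also: necroptosis triggered by 40 ng/mL TNF-alpha added together with compound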
Dynein transport: inhibitors of GR-EGFP nuclear translocation, primary screen, dynein cargo transport inhibitor project, imaging, high-content, 3617.4 mouse cells; test concentration mostly 20 µM; stimulated with dexamethasone, 1 µM; stronger effect = lower value; z-score, hits read low; 220,000 tested, 0.47% active;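 active = plate z-score of nuclear minus cytoplasmic receptor signal below a set negative limit, without overly bright fluorescence or cell loss, cut at about -3.5 in these data, passing the limit was not always enough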;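 also: z-score of nuclear minus cytoplasmic ring GR-EGFP intensity difference per well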
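Medium: Induction medium lacking tetracycline, stripped serum | Probe or stimulus: 1.0 µM final dexamethasone stimulus | Schedule: 48 h induction, then 1 h compound, then 30 min agonist, 37 °C | Signal: Automated 10x imaging of fixed Hoechst-stained cells | Evaluation: Per-cell GR-EGFP intensity, nucleus versus surrounding cytoplasmic ring, well-averaged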
zVAD necrop conf: inhibitors of zVAD-triggered necroptosis in L929, confirmation, L929 cells, duplicate runs | shares compounds with zVAD death inh | AID 463117, 2010 | 760 tested, 16% active | activation (protection from necroptosis), % at 10 µM | L929 zVAD-induced necroptosis rescue, ATP luminescence, 24 h;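 active = mean protection from necroptosis of at least 50% over duplicate tests; inactive = mean protection below 50%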;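 also: 0% = cells with zVAD alone and 100% = vehicle cells without zVAD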
Numbers without * were called inactive; i = inactive; x = no result given.

SMILES | MDM2 E3 inh | Autophagy HCS | zVAD death inh | TNF necrop inh | Dynein transport | zVAD necrop conf
Cc1ccc(C(=O)CCC(=O)N2CCN(C(=O)c3ccco3)CC2)cc1 | -8 | i | 76* | -1 | 0.26 | 8
CCn1c(=O)c(-c2nc3ccccc3[nH]2)c(O)c2ccccc21 | -7 | i | 80* | -1 | 0.3 | 1
CC1CC(C)CN(C(=O)CSc2nnc(-c3ccc(F)cc3)o2)C1 (stereo unspecified) | -8 | i | 89* | 1 | -0.97 | 12
CC(C)c1onc(C(=O)NCc2ccccc2)c1[N+](=O)[O-] | -2 | i | 0 | 0 | 1.4 | x
O=[N+]([O-])c1ccc(Sc2nc3ccccc3o2)c([N+](=O)[O-])c1 | 21 | i | 1 | -26 | -1.8 | x
N#CCCCN1C(=O)C(=C(C#N)C#N)c2ccccc21 | 3 | i | 76* | -1 | -2.8 | 0
CSc1nc(-c2ccccc2)nc(NC(C)=O)c1C(C)=O | -3 | i | 2 | 0 | 0.97 | x
C=CCOC(=O)/C(=C/c1cccnc1)NC(=O)c1ccccc1 | -3 | x | -1 | -2 | -0.48 | x
COc1ccc(Cl)cc1N1C(=O)CC(Sc2ccccc2N)C1=O (stereo unspecified) | -6 | x | 1 | -1 | -0.38 | x
O=c1c2ccc([N+](=O)[O-])cc2ncn1CCOc1ccccc1 | -23 | i | 8 | 1 | 0.17 | x
CC(=O)/C=C(\C)Nc1ccc(-c2cnc(-c3ccccc3)o2)cc1 | -43 | i | 96* | -4 | -0.35 | 22
NS(=O)(=O)c1ccc(CCNC(=O)CNS(=O)(=O)c2cccc(Br)c2)cc1 | 6 | i | 2 | 0 | 1.1 | x
Nc1ccc(-n2cnc3cc([N+](=O)[O-])ccc32)cc1 | -12 | i | 78* | 0 | 0.7 | 42
O=C(Cc1ccc(Cl)cc1Cl)OCC(=O)N1CCN(C(=O)c2ccco2)CC1 | -5 | i | 76* | 0 | 0.48 | 3
O=C(NCC1CCCO1)c1cc(S(=O)(=O)Nc2ccc(Br)cc2)ccc1Cl (stereo unspecified) | -8 | i | 4 | 1 | -0.049 | x
O=C(Nc1ccc(N2CCCCC2)cc1)C(Cl)c1ccccc1 (stereo unspecified) | -32 | i | 77* | 13 | -0.27 | 7
CCCCNC(=O)c1ccc2c(c1)ncn2C1CCCCC1 | -8 | i | 79* | 2 | -0.62 | 33
N#C/C(=C\c1cn(Cc2ccccc2)c2ccccc12)C(=O)NCc1ccco1 | -5 | i | 1 | 0 | 0.48 | x
O=S(=O)(Oc1ccccc1N1CCCCC1)c1ccccc1 | -8 | x | 0 | 3 | -0.94 | x
COc1ccc(NC(=O)CSc2nncc3ccccc23)cc1 | -9 | i | 1 | 1 | -0.044 | x
Oc1ccccc1N=Cc1c(O)ccc2ccccc12 | -15 | x | 84* | -6 | -1.5 | 12
Oc1ccc(/C=N/Nc2ccc(C(F)(F)F)cn2)cc1 | 5 | i | 83* | 38 | 0.38 | 63*
COC(=O)c1ccc(/C=N/Nc2nc(C)c(C)s2)cc1 | -25 | x | 80* | 11 | 3.1 | 2
COCCn1c(=NC(=O)/C=C/c2ccccc2)sc2cc(NC(C)=O)ccc21 | -14 | i | 81* | -4 | -0.41 | 7
COC(=O)/C(C#N)=C/c1cc(C)sc1C | -14 | x | 0 | -1 | -0.35 | x
SMILES | MDM2 E3 inh | Autophagy HCS | zVAD death inh | TNF necrop inh | Dynein transport | zVAD necrop conf
CCCN1C(=O)c2cc(C(=O)Nc3ccc(OC)cc3OC)ccc2C1Nc1ccc(OC)cc1OC (stereo unspecified) | x | i | 0 | 0 | 0.15 | x
COc1ccc(-n2cnc3cc([N+](=O)[O-])ccc32)cc1 | -5 | i | 79* | 2 | 1.2 | 1
CC(=O)c1ccc(OC(=O)CCc2nc3ccccc3s2)cc1 | -11 | i | 3 | 1 | 0.97 | x
Cc1cccc(OCC2CCCN(Cc3nc(C4CC4)no3)C2)c1 (stereo unspecified) | -6 | i | 0 | 0 | 0.42 | x
CC(C)c1ccc(/C=N/NC(=O)c2nnn(-c3nonc3N)c2CSC2=NCCS2)cc1 | -4 | i | 40 | 3 | -0.85 | x
COc1ccc(-c2cc(C(=O)Nc3cc(OC)cc(C(=O)Nc4cccc(C(F)(F)F)c4)c3)[nH]n2)cc1 | 22 | x | 79* | 2 | 2.1 | 3
CCOc1ccc(S(=O)(=O)Nc2ccc(O)c(Sc3ncn[nH]3)c2)cc1 | -4 | i | 0 | -1 | -0.62 | x
CCCn1c(N)c(N(CCOC)C(=O)/C=C/c2cccc(Cl)c2)c(=O)[nH]c1=O | -1 | i | 1 | 1 | -0.26 | x
Oc1ccccc1N=Cc1ccc[nH]1 | -11 | i | 97* | 8 | 0.57 | 7
COc1ccc(-n2cnc3cc(NS(=O)(=O)c4ccc(C)cc4)ccc32)cc1 | 0 | i | 85* | 38 | 1.1 | 41
COc1ccc(OC)c(N/C=C/C(=C(C#N)C#N)N(C)C)c1 | -36 | i | 1 | -4 | 2.2 | x
CC1CC(C)CN(C(=O)CSc2nnc(-c3ccc(Cl)s3)o2)C1 (stereo unspecified) | -9 | i | 38 | 3 | 0.08 | x
Clc1ccc(-c2nnnn2-c2ccc(Cl)cc2)cc1 | 1 | x | 0 | 3 | -0.5 | x
COCC(C)n1c(C)cc(C(=O)CSc2nnnn2-c2ccc(O)cc2)c1C (stereo unspecified) | -5 | i | 76* | 0 | 1.1 | 47
COc1ccc(NC(=S)N(CCCN2CCC(C)CC2)Cc2cccs2)cc1Cl | -12 | i | -1 | -1 | 1.1 | x
CCC(=O)n1nc(-c2cccnc2)nc1NCc1ccc(F)cc1 | -7 | i | 72 | 2 | -0.84 | x
COc1ccc(CC(=O)Nc2ccc(-c3cn4ccc(C)cc4n3)cc2)cc1 | -40 | i | 81* | 2 | -0.44 | 24
CN(C)/C=C/C(=O)c1ccc(-n2cccc2)cc1 | -9 | i | 77* | 0 | 0.24 | 3
COc1ccc(Cl)cc1C(=O)NNC(=O)c1cccc([N+](=O)[O-])c1 | -15 | i | 1 | -1 | 0.32 | x
COc1cc(NC(=O)Cn2nnc(-c3ccncc3)n2)cc(OC)c1 | -11 | i | 77* | -4 | 0.17 | 30
Nc1c(C(=O)OCC2CCCO2)c2nc3ccccc3nc2n1-c1ccc2c(c1)OCCO2 (stereo unspecified) | -10 | i | 93* | -7 | -1.2 | 2
COc1ccccc1NC(=O)Nc1ccc(Cc2ccncc2)cc1 | -9 | i | 78* | 4 | -0.28 | 38
NC(=O)NOCc1ccc(Cl)cc1Cl | -2 | i | 84* | 2 | 1.5 | 26

Source: PubChem (several laboratories)
